This is an account of results in ChEMBL document CHEMBL1156234, “Novel 4-(piperidin-4-yl)-1-hydroxypyrazoles as gamma-aminobutyric acid(A) receptor ligands: synthesis, pharmacology, and structure-activity relationships” (J Med Chem, 2010).

Some results are limits rather than exact numbers.

Test [1] in a line: Displacement of [3H]muscimol from GABAA in rat synaptic membrane by scintillation counting. The test is classed as cell membranes. An outline of the steps:
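Rat brain synaptic membrane preparations; native GABAA receptor binding measured by displacement of [3H]muscimol. Ki reported as mean [mean pKi ± SEM] of three to four independent experiments.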
In general terms: Loss of bound radioactivity is the signal in a displacement assay; it reports binding, not function.

The target of test [2] is T1, GABA-A receptor; alpha-1/beta-2/gamma-2 (Homo sapiens, UniProt P14867+P18507+P47870).
T1 sequence (P14867 whole entry): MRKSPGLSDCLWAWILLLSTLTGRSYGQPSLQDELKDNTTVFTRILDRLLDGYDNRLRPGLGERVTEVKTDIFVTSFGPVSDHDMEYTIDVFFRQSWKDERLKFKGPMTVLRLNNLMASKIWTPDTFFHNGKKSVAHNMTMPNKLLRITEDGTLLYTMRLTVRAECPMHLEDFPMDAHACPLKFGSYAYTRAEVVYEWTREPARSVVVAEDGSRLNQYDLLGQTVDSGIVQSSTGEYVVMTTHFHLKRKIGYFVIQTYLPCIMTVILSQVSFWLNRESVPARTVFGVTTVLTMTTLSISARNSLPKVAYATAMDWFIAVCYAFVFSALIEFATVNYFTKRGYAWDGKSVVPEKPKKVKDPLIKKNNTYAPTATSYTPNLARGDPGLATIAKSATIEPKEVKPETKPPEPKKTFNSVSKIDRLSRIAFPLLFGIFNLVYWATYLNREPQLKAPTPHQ
T1 sequence (P47870 whole entry): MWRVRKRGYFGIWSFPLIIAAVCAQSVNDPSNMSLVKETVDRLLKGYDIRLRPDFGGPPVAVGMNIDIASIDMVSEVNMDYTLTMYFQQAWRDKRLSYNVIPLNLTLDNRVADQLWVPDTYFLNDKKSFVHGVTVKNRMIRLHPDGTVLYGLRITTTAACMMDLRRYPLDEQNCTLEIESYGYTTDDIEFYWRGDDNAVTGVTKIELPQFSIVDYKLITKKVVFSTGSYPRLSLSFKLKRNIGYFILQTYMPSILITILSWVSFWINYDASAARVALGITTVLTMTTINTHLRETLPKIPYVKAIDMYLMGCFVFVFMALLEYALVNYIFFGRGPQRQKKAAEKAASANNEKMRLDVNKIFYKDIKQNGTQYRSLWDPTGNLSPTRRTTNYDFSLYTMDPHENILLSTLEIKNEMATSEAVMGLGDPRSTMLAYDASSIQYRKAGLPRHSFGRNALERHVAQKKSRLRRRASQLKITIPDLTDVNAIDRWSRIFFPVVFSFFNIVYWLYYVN
T1 sequence (P18507 whole entry): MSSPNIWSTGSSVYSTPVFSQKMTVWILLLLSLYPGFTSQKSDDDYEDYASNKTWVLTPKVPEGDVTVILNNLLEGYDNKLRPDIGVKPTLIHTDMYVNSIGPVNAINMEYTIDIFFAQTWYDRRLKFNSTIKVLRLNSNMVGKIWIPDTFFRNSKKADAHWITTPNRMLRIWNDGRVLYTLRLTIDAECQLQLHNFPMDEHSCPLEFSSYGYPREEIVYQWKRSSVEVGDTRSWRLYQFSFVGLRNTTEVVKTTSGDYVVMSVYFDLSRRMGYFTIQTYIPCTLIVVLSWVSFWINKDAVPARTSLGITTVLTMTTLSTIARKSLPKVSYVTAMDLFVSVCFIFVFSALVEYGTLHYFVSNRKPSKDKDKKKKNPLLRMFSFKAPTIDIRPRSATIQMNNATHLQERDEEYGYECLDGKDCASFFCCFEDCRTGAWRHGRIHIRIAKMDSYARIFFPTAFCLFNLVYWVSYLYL
Briefly: Antagonist activity at human GABAA alpha-1-beta-2-gamma-2 receptor expressed in mouse tsA201 cells by FMP red assay. The test is classed as functional, cell-based. The gist of the method:
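Human α1β2γ2S GABAA receptor transiently expressed in tsA201 cells; FLIPR membrane potential (FMP) red assay. […] Compounds tested up to 500 μM. Values given as IC50 [pIC50 ± SEM].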

The nature of test [3]: Displacement of [3H]muscimol from GABAA in rat synaptic membrane in presence of 10% DMSO by scintillation counting. The test is classed as cell membranes.
In test [4] the target is T1, GABA-A receptor; alpha-1/beta-2/gamma-2. The test can be described thus: Agonist activity at human GABAA alpha-1-beta-2-gamma-2 receptor expressed in mouse tsA201 cells at < 500 uM by FMP red assay. The test is classed as functional, cell-based. The gist of the method:
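Human α1β2γ2S GABA-A receptor transiently expressed in tsA201 cells; agonist-mode FLIPR membrane potential (FMP) red assay measuring the fluorescence change in membrane potential; compounds tested at concentrations up to 500 μM.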

The term Ki denotes a dissociation constant, usually derived from enzyme kinetics or from competition with a known ligand. One may read the pKi as the Ki on a negative log10 scale, so that one unit is a factor of ten. As for `Br.On1ncc(C2CCNCC2)c1-c1ccccc1`, in test [1], the Ki amounted to 22 nM and the negative-log Ki (pKi) is on record as 7.65. The molecule further showed an IC50 in test [2] of 150 nM.
On the same counts, the results for `Br.Cc1nn(O)cc1C1CCNCC1` are 5000 nM, 5.31 and 66000 nM.
On the same counts, the results for `Br.On1cc(C2CCNCC2)c(-c2ccccc2)n1` are 270 nM, 6.57 and 1900 nM.
The like results for `Br.Cc1ccc(-c2nn(O)cc2C2CCNCC2)cc1` were, in that order, 320 nM, 6.5 and 1400 nM.
Consider `Br.On1cc(C2CCNCC2)c(-c2ccc(-c3ccccc3)cc2)n1`, for which, in test [1], the Ki stood at 420 nM and the pKi was found to be 6.39. Also, the IC50 in test [2] amounted to 1400 nM.
On the same counts, the results for `Br.On1cc(C2CCNCC2)c(Cc2ccc3ccccc3c2)n1` are 3 nM, 8.55 and 170 nM.
As to `Br.On1nc(Cc2ccc3ccccc3c2)c(C2CCNCC2)c1-c1ccccc1`, in test [3], the Ki stood at 22 nM and the negative logarithm of the Ki (pKi) is recorded as 7.66.
In test [1], `Cl.On1cc(C2CCNCC2)cn1` gave a Ki of 10000 nM. Also, in test [1], the pKi was found to be 4.99. Also, the IC50 in test [4] (read-out: IC50) was over 500000 nM; in test [4] (read-out: pIC50 (converted)), over 501000 nM.
In test [1], `Cl.On1ncc(C2CCNCC2)c1Cc1ccc2ccccc2c1` came in with a Ki of 33 nM and a negative logarithm of the Ki (pKi) of 7.48. The molecule also showed an IC50 in test [2] of 790 nM.
Regarding `Cl.On1ncc(C2CCNCC2)c1Cc1ccc2ccccc2c1Br`, in test [3], the Ki is 9.5 nM and the negative logarithm of the Ki (pKi) worked out at 8.07. In addition, the IC50 in test [2] is 480 nM.
`Cl.On1ncc(C2CCNCC2)c1-c1cccc(-c2ccccc2)c1` had an IC50 in test [2] of 24 nM.
As for `Cc1ccccc1-c1nn(O)cc1C1CCNCC1.Cl`, in test [1], the Ki turned out to be 670 nM and the pKi is on record as 6.17. The IC50 in test [2] was 2600 nM.
The like results for `Cc1cccc(-c2nn(O)cc2C2CCNCC2)c1.Cl` were, in that order, 240 nM, 6.62 and 1900 nM.
The like results for `Cl.On1cc(C2CCNCC2)c(-c2cccc(-c3ccccc3)c2)n1` were, in that order, 30 nM, 7.55 and 210 nM.
As to `Cl.On1cc(C2CCNCC2)c(Cc2ccccc2)n1`, in test [1], the inhibitory constant (Ki) is 360 nM and the pKi is recorded as 6.45. The molecule also returned an IC50 in test [2] of 8300 nM.
Turning to `Cl.On1nc(-c2ccccc2)c(C2CCNCC2)c1Cc1ccc2ccccc2c1`, in test [3], the Ki worked out at 1500 nM and the pKi turned out to be 5.84. This molecule showed an IC50 in test [2] of 3200 nM.
The molecule `Oc1noc(C2CCNCC2)c1Cc1ccc2ccccc2c1` yielded a Ki in test [1] of 49 nM. This molecule had an IC50 in test [2] of 1800 nM.
As for `Oc1noc(C2CCNCC2)c1Cc1ccc2ccccc2c1Br`, the affinity in test [1], expressed as Ki, was 10 nM.
For `Oc1noc(C2CCNCC2)c1-c1ccccc1`, the affinity in test [1], expressed as Ki, was 220 nM.
For the molecule `Oc1noc(C2CCNCC2)c1-c1cccc(-c2ccccc2)c1`, in test [1], the affinity corresponds to a Ki of 10 nM. Also, the IC50 in test [2] is 78 nM.
